Experimental data published in ChEMBL document CHEMBL2169759, “A new class of selective and potent 7-dehydrocholesterol reductase inhibitors” (J Med Chem, 2012).
The source made the active and inactive calls. The rule behind the calls is not given here.

Assays:
[1] = system: Yarrowia lipolytica; assay: Antifungal activity against Yarrowia lipolytica DSM 1345 after 36 hrs by disc diffusion method; assay type: organism-based; settings: in vivo
[2] = system: Saccharomyces cerevisiae; assay: Antifungal activity against Saccharomyces cerevisiae DSM 1333 after 36 hrs by disc diffusion method; assay type: organism-based; settings: in vivo
[3] = system: Saccharomyces cerevisiae; assay: Antimicrobial activity against Saccharomyces cerevisiae DSM 1333 after 48 hrs; assay type: organism-based; settings: in vivo
Summary of the method: (§1)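 MIC against the yeast strains determined according to DIN 58940-84; clotrimazole as positive control.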

[4] = target: T1, 7-dehydrocholesterol reductase (Homo sapiens) (UniProt Q9UBM7); assay: Inhibition of 7-dehydrocholesterol reductase in human HL60 cells assessed as accumulation of 7-dehydrocholesterol at 50 uM after 24 hrs by GC/MS analysis; assay type: cell-based; settings: HL-60
T1 sequence (whole entry): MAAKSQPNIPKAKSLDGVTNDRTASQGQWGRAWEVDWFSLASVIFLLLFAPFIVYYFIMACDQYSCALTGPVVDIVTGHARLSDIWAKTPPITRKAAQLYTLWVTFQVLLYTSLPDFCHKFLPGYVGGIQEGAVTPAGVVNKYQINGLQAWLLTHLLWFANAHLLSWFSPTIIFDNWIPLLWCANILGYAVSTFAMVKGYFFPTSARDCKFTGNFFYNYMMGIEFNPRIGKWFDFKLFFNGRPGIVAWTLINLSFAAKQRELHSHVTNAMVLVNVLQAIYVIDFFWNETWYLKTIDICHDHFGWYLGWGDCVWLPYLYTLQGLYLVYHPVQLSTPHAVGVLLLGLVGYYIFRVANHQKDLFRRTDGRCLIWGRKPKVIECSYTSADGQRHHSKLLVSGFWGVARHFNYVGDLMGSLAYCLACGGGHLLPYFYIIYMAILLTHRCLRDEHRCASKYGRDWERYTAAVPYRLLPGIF
Summary of the method: (§2)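 HL-60 cells (1 × 10⁶) in lipid-free HL-60 medium given inhibitor at 50 μM or 1 μM (ethanol blank) for 24 h at 37 °C, 5% CO2. Pellet saponified in 1 M NaOH, 1 h at 70 °C, then TBME microextraction with cholestane internal standard. GC-MS sterol pattern compared with blanks and with AY 9944 and BM 15.766 references.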

[5] = Antifungal activity against Aspergillus brasiliensis DSM 1988 after 36 hrs by disc diffusion method
[6] = Antibacterial activity against Streptococcus entericus DSM 14446 after 36 hrs by disc diffusion method
[7] = Antifungal activity against Hyphopichia burtonii DSM 70663 after 36 hrs by disc diffusion method
[8] = system: Nakaseomyces glabratus; assay: Antifungal activity against Candida glabrata DSM 11226 after 48 hrs; assay type: organism-based; settings: in vivo; summary of the method: as §1
[9] = target: T1, 7-dehydrocholesterol reductase (Homo sapiens); assay: Inhibition of 7-dehydrocholesterol reductase in human HL60 cells assessed as accumulation of 7-dehydrocholesterol at 1 uM after 24 hrs by GC/MS analysis; assay type: cell-based; settings: HL-60; summary of the method: as §2
[10] = system: Nakaseomyces glabratus; assay: Antifungal activity against Candida glabrata DSM 11226 after 36 hrs by disc diffusion method; assay type: organism-based; settings: in vivo
[11] = target: 3-beta-hydroxysteroid-Delta(8),Delta(7)-isomerase (Homo sapiens) (UniProt Q15125); assay: Inhibition of delta8,7-isomerase in human HL60 cells assessed as accumulation of zymostenol at 1 uM after 24 hrs by GC/MS analysis; assay type: cell-based; settings: HL-60; summary of the method: as §2
3-beta-hydroxysteroid-Delta(8),Delta(7)-isomerase (Homo sapiens), sequence (Q15125 whole entry, the tested form may be a part): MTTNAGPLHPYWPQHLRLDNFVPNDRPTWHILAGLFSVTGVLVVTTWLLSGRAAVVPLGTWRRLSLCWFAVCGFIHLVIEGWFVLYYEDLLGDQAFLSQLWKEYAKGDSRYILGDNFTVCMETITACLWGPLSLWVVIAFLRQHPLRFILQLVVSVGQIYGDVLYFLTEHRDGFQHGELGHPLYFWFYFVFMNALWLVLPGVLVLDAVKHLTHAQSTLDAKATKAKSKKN

[12] = system: HL-60; assay: Cytotoxicity against human HL60 cells after 24 hrs by MTT assay; assay type: cell-based; settings: HL-60, 24 h
Summary of the method: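 MTT colorimetric assay on HL-60 promyelocytic leukemia cells (RPMI 1640, 10% FBS, no antibiotics, 37 °C, 5% CO2) as a preliminary screen for unspecific cytotoxicity; cisplatin as reference.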

[13] = target: 3-beta-hydroxysteroid-Delta(8),Delta(7)-isomerase (Homo sapiens) (UniProt Q15125); assay: Inhibition of delta8,7-isomerase in human HL60 cells assessed as accumulation of zymostenol at 50 uM after 24 hrs by GC/MS analysis; assay type: cell-based; settings: HL-60; summary of the method: as §2
[14] = Antibacterial activity against Pseudomonas antimicrobica DSM 8361 after 36 hrs by disc diffusion method; settings: burkholderia gladioli
[15] = Antibacterial activity against Staphylococcus equorum DSM 20675 after 36 hrs by disc diffusion method
[16] = system: Escherichia coli; assay: Antibacterial activity against Escherichia coli DSM 426 after 36 hrs by disc diffusion method; assay type: organism-based; settings: in vivo
[17] = system: Yarrowia lipolytica; assay: Antifungal activity against Yarrowia lipolytica DSM 1345 after 48 hrs; assay type: organism-based; settings: in vivo; summary of the method: as §1

SMILES	MIC [3] [µg/mL]	7-dehydrocholesterol accumulation (active/not active) [4]	MIC [8] [µg/mL]	7-DHCR inhibition (active/not active) [9]	inhibition (active/not active) [11]	isomerase inhibition (active/not active) [13]	MIC [17] [µg/mL]	Activity [1]	Activity [2]	Activity [5]	Activity [6]	Activity [7]	Activity [10]	IC50 [12] [µM]	Activity [14]	Activity [15]	Activity [16]
COc1ccc(CCN2CCc3cc(OC)c(OC)cc3C2)cc1	> 20	inactive	> 20	inactive	Active	Active	> 20	Non-toxic	Non-toxic	Non-toxic	Non-toxic	Non-toxic	Non-toxic	> 50	Non-toxic	Non-toxic	Non-toxic
Clc1ccccc1C(c1ccccc1)(c1ccccc1)n1ccnc1 [CLOTRIMAZOLE]	< 1	–	< 1	–	–	–	< 1	–	–	–	–	–	–	–	–	–	–
COc1ccc(CCN2CCc3cc(OC)ccc3C2)cc1	> 20	inactive	> 20	inactive	Active	Active	> 20	Non-toxic	Non-toxic	Non-toxic	Non-toxic	Non-toxic	Non-toxic	> 50	Non-toxic	Non-toxic	Non-toxic
COc1cc2c(cc1O)CCN(CCc1ccc(F)cc1)C2	> 20	Active	> 20	Active	–	Active	> 20	Non-toxic	Non-toxic	Non-toxic	Non-toxic	Toxic	Non-toxic	> 50	Non-toxic	Non-toxic	Non-toxic
Oc1ccc(CCN2CCc3cc(O)ccc3C2)cc1	> 20	Active	> 20	inactive	–	–	> 20	Non-toxic	Non-toxic	Non-toxic	Non-toxic	Non-toxic	Non-toxic	> 50	Non-toxic	Non-toxic	Non-toxic

The next lines start with results.

MIC [3] [µg/mL]	7-dehydrocholesterol accumulation (active/not active) [4]	MIC [8] [µg/mL]	7-DHCR inhibition (active/not active) [9]	inhibition (active/not active) [11]	isomerase inhibition (active/not active) [13]	MIC [17] [µg/mL]	SMILES	Activity [1]	Activity [2]	Activity [5]	Activity [6]	Activity [7]	Activity [10]	IC50 [12] [µM]	Activity [14]	Activity [15]	Activity [16]
> 20	Active	> 20	Active	–	Active	> 20	COc1ccc(CCN2CCc3cc(O)c(OC)cc3C2)cc1	Non-toxic	Non-toxic	Non-toxic	Non-toxic	Toxic	Non-toxic	> 50	Non-toxic	Non-toxic	Non-toxic
> 20	Active	> 20	inactive	–	–	> 20	COc1cc2c(cc1O)CCN(CCc1ccccc1OC)C2	Non-toxic	Non-toxic	Non-toxic	Non-toxic	Non-toxic	Non-toxic	> 50	Non-toxic	Non-toxic	Non-toxic
